Assay results reported in ChEMBL document CHEMBL2401654, “Synthesis, characterization, and biological assessment of the four stereoisomers of the H(3) receptor antagonist 5-fluoro-2-methyl-N-[2-methyl-4-(2-methyl[1,3']bipyrrolidinyl-1'-yl)phenyl]benzamide” (Bioorg Med Chem Lett, 2013).

Columns and labels:
Histamine H3 receptor [1] = target: Histamine H3 receptor (Homo sapiens, UniProt Q9Y5N1); assay: Displacement of [3H]N-alpha-methylhistamine from recombinant human histamine H3 receptor transfected in CHO cell membranes after 1 hr by scintillation counting analysis
Procedure, shortened: (§1)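 Radioligand displacement of [3H]N-α-methylhistamine using membranes from CHO cells stably transfected with recombinant human or rat H3 receptor. Ki is presented as a range of multiple experiments (n ≥ 3).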

Cytochrome P450 1A2 = target: T1, Cytochrome P450 1A2 (Homo sapiens, UniProt P05177); assay: Inhibition of CYP1A2 (unknown origin); format: ADME
T1 sequence (P05177 whole entry): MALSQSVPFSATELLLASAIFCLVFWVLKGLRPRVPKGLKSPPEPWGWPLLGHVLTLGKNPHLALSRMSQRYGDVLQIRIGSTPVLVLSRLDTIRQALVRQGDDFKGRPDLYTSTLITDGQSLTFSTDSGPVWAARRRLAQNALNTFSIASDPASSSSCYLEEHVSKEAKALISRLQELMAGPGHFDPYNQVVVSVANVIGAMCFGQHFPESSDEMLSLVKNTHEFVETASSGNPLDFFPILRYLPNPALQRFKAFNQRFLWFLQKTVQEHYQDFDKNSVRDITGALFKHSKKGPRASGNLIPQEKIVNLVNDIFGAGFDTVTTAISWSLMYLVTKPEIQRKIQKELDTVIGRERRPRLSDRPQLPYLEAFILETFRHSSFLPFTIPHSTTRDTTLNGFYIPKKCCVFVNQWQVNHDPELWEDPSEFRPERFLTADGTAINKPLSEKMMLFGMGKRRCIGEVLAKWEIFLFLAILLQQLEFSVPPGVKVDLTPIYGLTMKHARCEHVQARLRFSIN

[2] = Drug metabolism in mouse liver microsomes at 5 uM after 20 mins; format: ADME, Microsome; details: read-out: Drug metabolism
Procedure, shortened: (§2)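 Substrate at 5 µM incubated at 37 °C for 20 min with in-house liver microsome preparations (human, mouse or rat). Reported as the percentage of parent compound metabolized.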

[3] = Drug metabolism in human liver microsomes at 5 uM after 20 mins; format: ADME, Microsome; details: read-out: Drug metabolism; procedure, shortened: as §2
Cytochrome P450 3A4 = Cytochrome P450 3A4 (Homo sapiens, UniProt P08684); assay: Inhibition of CYP3A4 (unknown origin); format: ADME
hERG (KCNH2) [4] = target: T2, hERG (KCNH2) (Homo sapiens, UniProt Q12809); assay: Inhibition of human ERG transfected in CHO cells at 10 uM by patch clamp assay relative to control; format: cell-based; details: CHO cells transfected with human ERG
Procedure, shortened: (§3)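 Whole-cell patch clamp on CHO cells stably transfected with the human ERG gene.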

Cytochrome P450 2B6 = target: T3, Cytochrome P450 2B6 (Homo sapiens, UniProt P20813); assay: Inhibition of CYP2B6 (unknown origin); format: ADME
T3 sequence (P20813 whole entry): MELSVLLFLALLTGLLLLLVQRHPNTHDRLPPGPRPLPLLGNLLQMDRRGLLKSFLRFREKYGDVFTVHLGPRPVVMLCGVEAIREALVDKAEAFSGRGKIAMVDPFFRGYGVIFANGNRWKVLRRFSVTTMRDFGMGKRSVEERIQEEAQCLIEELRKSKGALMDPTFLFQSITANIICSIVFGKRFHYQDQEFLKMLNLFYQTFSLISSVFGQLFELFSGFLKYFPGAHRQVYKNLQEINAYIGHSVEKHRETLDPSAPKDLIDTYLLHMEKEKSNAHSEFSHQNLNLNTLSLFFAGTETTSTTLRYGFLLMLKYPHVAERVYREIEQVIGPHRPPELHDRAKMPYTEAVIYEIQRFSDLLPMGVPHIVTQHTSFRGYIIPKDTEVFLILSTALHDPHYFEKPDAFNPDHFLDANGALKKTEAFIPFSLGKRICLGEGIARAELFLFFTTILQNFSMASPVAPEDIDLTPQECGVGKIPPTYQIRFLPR

Cytochrome P450 2D6 = Cytochrome P450 2D6 (Homo sapiens, UniProt P10635); assay: Inhibition of CYP2D6 (unknown origin); format: ADME
hERG (KCNH2) [5] = target: T2, hERG (KCNH2); assay: Inhibition of human ERG transfected in CHO cells at 1 uM by patch clamp assay relative to control; format: cell-based; details: CHO cells transfected with human ERG; procedure, shortened: as §3
[6] = Drug metabolism in rat liver microsomes at 5 uM after 20 mins; format: ADME, Microsome; details: read-out: Drug metabolism; procedure, shortened: as §2
Salmonella typhimurium = assay: Mutagenic activity in Salmonella typhimurium by Ames test; format: toxicity, organism-based; details: salmonella enterica subsp. enterica serovar typhimurium
Cytochrome P450 2C19 = Cytochrome P450 2C19 (Homo sapiens, UniProt P33261); assay: Inhibition of CYP2C19 (unknown origin); format: ADME
Cytochrome P450 2C9 = Cytochrome P450 2C9 (Homo sapiens, UniProt P11712); assay: Inhibition of CYP2C9 (unknown origin); format: ADME
Histamine H3 receptor [7] = target: Histamine H3 receptor (Rattus norvegicus, UniProt Q9QYN8); assay: Displacement of [3H]N-alpha-methylhistamine from recombinant rat histamine H3 receptor transfected in CHO cell membranes after 1 hr by scintillation counting analysis; set-up: species or system Membrane; procedure, shortened: as §1
[8] = Genotoxicity in micronucleus (unknown origin)

T2 sequence (Q12809 whole entry): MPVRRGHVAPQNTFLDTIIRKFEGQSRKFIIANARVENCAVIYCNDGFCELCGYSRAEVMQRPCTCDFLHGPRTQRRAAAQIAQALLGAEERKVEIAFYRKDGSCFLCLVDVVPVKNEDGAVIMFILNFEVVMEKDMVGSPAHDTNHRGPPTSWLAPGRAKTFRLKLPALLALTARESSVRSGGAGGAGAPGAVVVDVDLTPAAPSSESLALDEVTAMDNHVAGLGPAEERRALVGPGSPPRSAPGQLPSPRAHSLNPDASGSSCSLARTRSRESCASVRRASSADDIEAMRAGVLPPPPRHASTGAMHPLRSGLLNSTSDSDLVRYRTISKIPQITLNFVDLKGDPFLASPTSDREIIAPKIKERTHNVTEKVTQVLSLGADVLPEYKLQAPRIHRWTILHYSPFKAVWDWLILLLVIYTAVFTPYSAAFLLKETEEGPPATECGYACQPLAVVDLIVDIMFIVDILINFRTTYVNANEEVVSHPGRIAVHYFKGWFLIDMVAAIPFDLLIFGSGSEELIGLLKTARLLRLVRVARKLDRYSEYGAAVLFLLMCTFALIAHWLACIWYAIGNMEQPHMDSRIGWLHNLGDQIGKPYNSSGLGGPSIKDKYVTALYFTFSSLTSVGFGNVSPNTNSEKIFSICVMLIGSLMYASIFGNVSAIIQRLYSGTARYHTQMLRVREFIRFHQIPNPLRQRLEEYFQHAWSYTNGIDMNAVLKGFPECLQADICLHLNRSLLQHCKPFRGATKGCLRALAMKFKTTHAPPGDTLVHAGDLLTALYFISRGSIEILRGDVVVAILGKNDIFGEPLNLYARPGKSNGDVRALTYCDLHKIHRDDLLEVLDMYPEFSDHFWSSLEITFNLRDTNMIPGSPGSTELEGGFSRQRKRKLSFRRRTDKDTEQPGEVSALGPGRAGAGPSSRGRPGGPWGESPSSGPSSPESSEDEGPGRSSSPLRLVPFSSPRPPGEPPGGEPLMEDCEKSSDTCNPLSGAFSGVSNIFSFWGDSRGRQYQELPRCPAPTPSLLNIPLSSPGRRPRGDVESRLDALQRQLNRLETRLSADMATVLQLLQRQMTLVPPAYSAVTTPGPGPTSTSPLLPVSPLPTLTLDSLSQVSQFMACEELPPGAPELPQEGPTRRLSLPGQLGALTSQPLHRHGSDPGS
Cytochrome P450 3A4, sequence (P08684 whole entry): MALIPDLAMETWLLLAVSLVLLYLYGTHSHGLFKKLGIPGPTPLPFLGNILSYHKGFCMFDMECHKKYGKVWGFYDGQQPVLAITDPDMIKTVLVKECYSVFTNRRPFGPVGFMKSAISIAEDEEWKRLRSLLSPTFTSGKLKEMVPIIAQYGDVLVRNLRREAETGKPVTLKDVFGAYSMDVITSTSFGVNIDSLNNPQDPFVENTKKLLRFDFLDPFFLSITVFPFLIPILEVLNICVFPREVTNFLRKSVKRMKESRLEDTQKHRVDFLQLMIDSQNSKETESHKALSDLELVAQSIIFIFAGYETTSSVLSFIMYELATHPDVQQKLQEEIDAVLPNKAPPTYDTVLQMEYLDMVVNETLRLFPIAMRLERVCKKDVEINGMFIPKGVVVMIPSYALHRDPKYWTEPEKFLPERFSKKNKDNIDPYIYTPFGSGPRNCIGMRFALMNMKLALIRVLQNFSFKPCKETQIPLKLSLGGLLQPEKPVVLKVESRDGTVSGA
Histamine H3 receptor (Rattus norvegicus, UniProt Q9QYN8), sequence (Q9QYN8 whole entry): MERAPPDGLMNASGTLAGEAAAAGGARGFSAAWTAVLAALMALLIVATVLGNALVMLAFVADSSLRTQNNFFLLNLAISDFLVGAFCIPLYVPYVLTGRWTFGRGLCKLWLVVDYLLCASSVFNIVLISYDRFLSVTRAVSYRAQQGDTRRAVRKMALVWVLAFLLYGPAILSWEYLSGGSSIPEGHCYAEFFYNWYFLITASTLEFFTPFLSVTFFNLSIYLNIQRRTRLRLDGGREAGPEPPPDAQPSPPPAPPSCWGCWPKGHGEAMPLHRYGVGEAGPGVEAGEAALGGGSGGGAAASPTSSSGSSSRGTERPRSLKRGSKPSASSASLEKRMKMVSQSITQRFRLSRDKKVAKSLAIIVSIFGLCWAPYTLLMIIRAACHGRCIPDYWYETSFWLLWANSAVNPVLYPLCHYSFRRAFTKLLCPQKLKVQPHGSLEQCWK
Cytochrome P450 2C9, sequence (P11712 whole entry): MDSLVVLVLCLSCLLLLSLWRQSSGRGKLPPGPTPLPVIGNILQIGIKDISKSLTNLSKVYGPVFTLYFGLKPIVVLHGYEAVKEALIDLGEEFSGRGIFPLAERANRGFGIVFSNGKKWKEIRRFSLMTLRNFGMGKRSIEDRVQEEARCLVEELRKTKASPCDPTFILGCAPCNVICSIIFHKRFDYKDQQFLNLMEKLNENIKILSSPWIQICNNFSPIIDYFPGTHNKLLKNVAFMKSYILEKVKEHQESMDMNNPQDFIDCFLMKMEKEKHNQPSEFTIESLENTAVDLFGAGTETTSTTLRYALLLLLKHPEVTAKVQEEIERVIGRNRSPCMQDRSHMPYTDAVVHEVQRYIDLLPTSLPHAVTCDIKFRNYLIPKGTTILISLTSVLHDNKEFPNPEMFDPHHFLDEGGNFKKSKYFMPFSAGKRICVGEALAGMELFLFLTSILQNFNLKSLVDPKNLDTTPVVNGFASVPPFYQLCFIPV
Cytochrome P450 2C19, sequence (P33261 whole entry): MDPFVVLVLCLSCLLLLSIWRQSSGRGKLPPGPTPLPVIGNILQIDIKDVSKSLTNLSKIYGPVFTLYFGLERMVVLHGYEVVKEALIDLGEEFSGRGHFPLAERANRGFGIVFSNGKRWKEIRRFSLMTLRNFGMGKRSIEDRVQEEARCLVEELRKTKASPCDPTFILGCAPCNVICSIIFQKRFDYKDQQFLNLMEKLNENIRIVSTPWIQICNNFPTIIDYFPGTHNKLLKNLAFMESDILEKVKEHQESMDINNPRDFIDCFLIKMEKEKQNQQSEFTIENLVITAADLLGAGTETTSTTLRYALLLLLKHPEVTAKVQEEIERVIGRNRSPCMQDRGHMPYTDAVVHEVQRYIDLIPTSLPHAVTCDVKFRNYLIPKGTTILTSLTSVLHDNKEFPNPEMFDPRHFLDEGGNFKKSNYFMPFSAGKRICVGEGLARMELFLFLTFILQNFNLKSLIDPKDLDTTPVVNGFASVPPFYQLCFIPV
Histamine H3 receptor (Homo sapiens, UniProt Q9Y5N1), sequence (Q9Y5N1 whole entry): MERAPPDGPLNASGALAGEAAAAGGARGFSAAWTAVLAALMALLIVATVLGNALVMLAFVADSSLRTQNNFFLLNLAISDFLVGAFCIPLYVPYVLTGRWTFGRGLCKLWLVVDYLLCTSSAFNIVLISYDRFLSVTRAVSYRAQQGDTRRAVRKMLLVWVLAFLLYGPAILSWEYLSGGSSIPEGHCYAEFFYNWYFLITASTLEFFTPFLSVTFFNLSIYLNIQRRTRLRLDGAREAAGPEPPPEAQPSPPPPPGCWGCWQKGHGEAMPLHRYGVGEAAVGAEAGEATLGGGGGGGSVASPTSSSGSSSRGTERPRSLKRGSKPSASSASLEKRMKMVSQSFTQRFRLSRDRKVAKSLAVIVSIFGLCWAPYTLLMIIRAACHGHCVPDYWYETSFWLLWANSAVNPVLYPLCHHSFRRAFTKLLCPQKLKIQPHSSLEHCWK
Cytochrome P450 2D6, sequence (P10635 whole entry): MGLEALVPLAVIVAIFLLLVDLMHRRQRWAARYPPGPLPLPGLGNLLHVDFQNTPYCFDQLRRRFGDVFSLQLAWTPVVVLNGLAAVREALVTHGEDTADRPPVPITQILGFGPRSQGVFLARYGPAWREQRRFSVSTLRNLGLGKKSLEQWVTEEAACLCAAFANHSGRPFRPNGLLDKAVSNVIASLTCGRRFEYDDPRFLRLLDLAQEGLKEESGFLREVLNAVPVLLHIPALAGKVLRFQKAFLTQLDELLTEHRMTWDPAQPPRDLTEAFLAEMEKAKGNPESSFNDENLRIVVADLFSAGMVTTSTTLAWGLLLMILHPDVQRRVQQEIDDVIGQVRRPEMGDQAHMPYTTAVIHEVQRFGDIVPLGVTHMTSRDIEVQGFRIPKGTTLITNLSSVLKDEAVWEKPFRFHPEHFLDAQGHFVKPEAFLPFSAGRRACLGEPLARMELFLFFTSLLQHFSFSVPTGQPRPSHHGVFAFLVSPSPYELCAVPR

Ki (Histamine H3 receptor [1]): 0.3 µM
IC50 (Cytochrome P450 1A2): > 30 µM
metabolised at 20 min, 5 µM [2]: 17%
metabolised at 20 min, 5 µM [3]: 8%
IC50 (Cytochrome P450 3A4): > 30 µM
IC50 (Cytochrome P450 2B6): > 30 µM
IC50 (Cytochrome P450 2D6): > 30 µM
metabolised at 20 min, 5 µM [6]: 27%
IC50 (Cytochrome P450 2C19): > 30 µM
IC50 (Cytochrome P450 2C9): > 30 µM
Ki (Histamine H3 receptor [7]): 0.0737 µM
Compound: Cc1cc(N2CC[C@@H](N3CCC[C@H]3C)C2)ccc1NC(=O)c1cc(F)ccc1C
inhibition at 10 µM (hERG (KCNH2) [4]): 77.5%
inhibition at 1 µM (hERG (KCNH2) [5]): 33.7%
Activity (Salmonella typhimurium): Non-toxic
Activity [8]: Non-toxic
